Measurements as given in ChEMBL document CHEMBL4715736, “Identification of anticancer agents based on the thieno[2,3-b]pyridine and 1H-pyrazole molecular scaffolds” (2016).

Columns and labels:
Format in all cases: functional
[1] = tested on: SK-OV-3; assay: Growth inhibition of human SK-OV-3 cells assessed as cell growth at 0.1 uM incubated for 48 hrs by sulforhodamine B assay relative to control; settings: read-out: Activity
[2] = tested on: Hs-578T; assay: Growth inhibition of human Hs-578T cells assessed as cell growth at 1 uM incubated for 48 hrs by sulforhodamine B assay relative to control; settings: read-out: Activity
[3] = tested on: OVCAR-4; assay: Growth inhibition of human OVCAR-4 cells assessed as cell growth at 0.1 uM incubated for 48 hrs by sulforhodamine B assay relative to control; settings: read-out: Activity
[4] = tested on: OVCAR-3; assay: Growth inhibition of human OVCAR-3 cells assessed as cell growth at 0.1 uM incubated for 48 hrs by sulforhodamine B assay relative to control; settings: read-out: Activity
[5] = tested on: Hs-578T; assay: Growth inhibition of human Hs-578T cells incubated for 48 hrs by sulforhodamine B assay; settings: for CC50: read-out: LC50 (the source's name)
Summary of the method: (§1)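 NCI60 panel at the NCI Developmental Therapeutics Program. Only compounds active in the 10 µM screen went to dose-response testing. GI50, the concentration giving 50% of maximal inhibition of proliferation, and TGI, the concentration giving total growth inhibition, were derived from the dose-response curves.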

[6] = tested on: SW-620; assay: Growth inhibition of human SW-620 cells assessed as cell growth at 100 uM incubated for 48 hrs by sulforhodamine B assay relative to control; settings: read-out: Activity
[7] = tested on: KM12; assay: Growth inhibition of human KM12 cells incubated for 48 hrs by sulforhodamine B assay; summary of the method: as §1
[8] = tested on: DU-145; assay: Growth inhibition of human DU-145 cells incubated for 48 hrs by sulforhodamine B assay; settings: for CC50: read-out: LC50 (the source's name)
Summary of the method: (§2)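 NCI Developmental Therapeutics Program NCI60 panel. Compounds that were active in the 10 µM one-dose screen went on to dose–response testing. Growth at each concentration is expressed relative to untreated control (100%). GI50 (concentration giving 50% of maximal inhibition of proliferation) and TGI (concentration giving total growth inhibition) were derived from the curves.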

[9] = tested on: T47D; assay: Growth inhibition of human T47D cells assessed as cell growth at 100 uM incubated for 48 hrs by sulforhodamine B assay relative to control; settings: read-out: Activity
[10] = tested on: NCI-H460; assay: Growth inhibition of human NCI-H460 cells assessed as cell growth at 0.1 uM incubated for 48 hrs by sulforhodamine B assay relative to control; settings: read-out: Activity
[11] = tested on: MDA-MB-231; assay: Growth inhibition of human MDA-MB-231 cells assessed as cell growth at 100 uM incubated for 48 hrs by sulforhodamine B assay relative to control; settings: read-out: Activity
[12] = tested on: HOP-62; assay: Growth inhibition of human HOP-62 cells assessed as cell growth at 100 uM incubated for 48 hrs by sulforhodamine B assay relative to control; settings: read-out: Activity
[13] = tested on: IGROV-1; assay: Growth inhibition of human IGROV-1 cells incubated for 48 hrs by sulforhodamine B assay; summary of the method: as §1
[14] = tested on: A549; assay: Growth inhibition of human A549/ATCC cells assessed as cell growth at 100 uM incubated for 48 hrs by sulforhodamine B assay relative to control; settings: read-out: Activity; summary of the method: as §2
[15] = tested on: MDA-MB-435; assay: Growth inhibition of human MDA-MB-435 cells assessed as cell growth at 0.1 uM incubated for 48 hrs by sulforhodamine B assay relative to control; settings: read-out: Activity
[16] = tested on: NCI/ADR-RES; assay: Growth inhibition of human NCI/ADR-RES cells assessed as cell growth at 100 uM incubated for 48 hrs by sulforhodamine B assay relative to control; settings: read-out: Activity
[17] = tested on: SNB-19; assay: Growth inhibition of human SNB-19 cells assessed as cell growth at 1 uM incubated for 48 hrs by sulforhodamine B assay relative to control; settings: read-out: Activity
[18] = tested on: SW-620; assay: Growth inhibition of human SW-620 cells assessed as cell growth at 1 uM incubated for 48 hrs by sulforhodamine B assay relative to control; settings: read-out: Activity
[19] = tested on: SK-MEL-5; assay: Growth inhibition of human SK-MEL-5 cells incubated for 48 hrs by sulforhodamine B assay
Summary of the method: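 NCI DTP 60-line human tumour panel. Dose-response curves were run only for ligands active in the initial 10 µM screen. GI50 (concentration giving 50% of maximal inhibition of proliferation) and TGI (concentration giving total growth inhibition) were derived from these curves.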

[20] = tested on: CAKI-1; assay: Growth inhibition of human CAKI-1 cells assessed as cell growth at 100 uM incubated for 48 hrs by sulforhodamine B assay relative to control; settings: read-out: Activity; summary of the method: as §2
[21] = tested on: MOLT-4; assay: Growth inhibition of human MOLT-4 cells assessed as cell growth at 0.1 uM incubated for 48 hrs by sulforhodamine B assay relative to control; settings: read-out: Activity
[22] = tested on: OVCAR-5; assay: Growth inhibition of human OVCAR-5 cells assessed as cell growth at 0.01 uM incubated for 48 hrs by sulforhodamine B assay relative to control; settings: read-out: Activity
[23] = tested on: Malme-3M; assay: Growth inhibition of human Malme-3M cells assessed as cell growth at 100 uM incubated for 48 hrs by sulforhodamine B assay relative to control; settings: read-out: Activity
[24] = tested on: TK-10; assay: Growth inhibition of human TK-10 cells assessed as cell growth at 0.01 uM incubated for 48 hrs by sulforhodamine B assay relative to control; settings: read-out: Activity
[25] = tested on: NCI-H226; assay: Growth inhibition of human NCI-H226 cells incubated for 48 hrs by sulforhodamine B assay; settings: for CC50: read-out: LC50 (the source's name); summary of the method: as §1
[26] = tested on: ACHN; assay: Growth inhibition of human ACHN cells assessed as cell growth at 0.1 uM incubated for 48 hrs by sulforhodamine B assay relative to control; settings: read-out: Activity
[27] = tested on: A549; assay: Growth inhibition of human A549/ATCC cells assessed as cell growth at 0.01 uM incubated for 48 hrs by sulforhodamine B assay relative to control; settings: read-out: Activity; summary of the method: as §2
[28] = tested on: HOP-62; assay: Growth inhibition of human HOP-62 cells assessed as cell growth at 0.1 uM incubated for 48 hrs by sulforhodamine B assay relative to control; settings: read-out: Activity
[29] = tested on: BT-549; assay: Growth inhibition of human BT-549 cells assessed as cell growth at 100 uM incubated for 48 hrs by sulforhodamine B assay relative to control; settings: read-out: Activity
[30] = tested on: HOP-92; assay: Growth inhibition of human HOP-92 cells assessed as cell growth at 0.1 uM incubated for 48 hrs by sulforhodamine B assay relative to control; settings: read-out: Activity
[31] = tested on: DU-145; assay: Growth inhibition of human DU-145 cells assessed as cell growth at 1 uM incubated for 48 hrs by sulforhodamine B assay relative to control; settings: read-out: Activity; summary of the method: as §2
[32] = tested on: HOP-92; assay: Growth inhibition of human HOP-92 cells assessed as cell growth at 100 uM incubated for 48 hrs by sulforhodamine B assay relative to control; settings: read-out: Activity
[33] = tested on: Malme-3M; assay: Growth inhibition of human Malme-3M cells assessed as cell growth at 1 uM incubated for 48 hrs by sulforhodamine B assay relative to control; settings: read-out: Activity
[34] = tested on: TK-10; assay: Growth inhibition of human TK-10 cells assessed as cell growth at 1 uM incubated for 48 hrs by sulforhodamine B assay relative to control; settings: read-out: Activity
[35] = tested on: M14; assay: Growth inhibition of human M14 cells assessed as cell growth at 1 uM incubated for 48 hrs by sulforhodamine B assay relative to control; settings: read-out: Activity

CCc1ccccc1NC(=O)c1sc2nc3c(cc2c1N)C(=O)CCC3
growth at 0.1 µM [1]: 103%
growth at 1 µM [2]: 18%
growth at 0.1 µM [3]: 88%
growth at 0.1 µM [4]: 100%
GI50 [5]: 0.302 µM
TGI [5]: > 100 µM
CC50 [5]: > 100 µM
growth at 100 µM [6]: 12%
GI50 [7]: 0.402 µM
LC50 [7]: > 100 µM
TGI [7]: > 100 µM
GI50 [8]: 0.499 µM
TGI [8]: > 100 µM
CC50 [8]: > 100 µM
growth at 100 µM [9]: -5%
growth at 0.1 µM [10]: 98%
growth at 100 µM [11]: 4%
growth at 100 µM [12]: -22%
GI50 [13]: 13.7 µM
LC50 [13]: > 100 µM
TGI [13]: > 100 µM
growth at 100 µM [14]: 12%
growth at 0.1 µM [15]: 29%
growth at 100 µM [16]: -6%
growth at 1 µM [17]: 45%
growth at 1 µM [18]: 18%
GI50 [19]: 0.282 µM
LC50 [19]: > 100 µM
TGI [19]: > 100 µM
growth at 100 µM [20]: 35%
growth at 0.1 µM [21]: 103%
growth at 0.01 µM [22]: 84%
growth at 100 µM [23]: -5%
growth at 0.01 µM [24]: 93%
GI50 [25]: 20.1 µM
TGI [25]: > 100 µM
CC50 [25]: > 100 µM
growth at 0.1 µM [26]: 92%
growth at 0.01 µM [27]: 97%
growth at 0.1 µM [28]: 82%
growth at 100 µM [29]: 11%
growth at 0.1 µM [30]: 69%
growth at 1 µM [31]: 27%
growth at 100 µM [32]: -6%
growth at 1 µM [33]: 50%
growth at 1 µM [34]: 55%
growth at 1 µM [35]: 17%

CCc1cccc(C)c1NC(=O)c1sc2nc3c(cc2c1N)C(=O)CCC3
growth at 1 µM [2]: 20%
growth at 0.1 µM [3]: 91%
growth at 0.1 µM [4]: 104%
TGI [5]: > 100 µM
CC50 [5]: > 100 µM
growth at 100 µM [6]: 14%
GI50 [7]: 0.413 µM
LC50 [7]: > 100 µM
TGI [7]: > 100 µM
GI50 [8]: 0.454 µM
TGI [8]: > 100 µM
CC50 [8]: > 100 µM
growth at 100 µM [9]: -10%
growth at 0.1 µM [10]: 100%
growth at 100 µM [11]: 24%
growth at 100 µM [12]: 28%
GI50 [13]: 0.111 µM
LC50 [13]: > 100 µM
TGI [13]: > 100 µM
growth at 100 µM [14]: 6%
growth at 0.1 µM [15]: 71%
growth at 100 µM [16]: 1%
growth at 1 µM [17]: 47%
growth at 1 µM [18]: 17%
GI50 [19]: 0.294 µM
LC50 [19]: 39 µM
TGI [19]: 151 µM
growth at 100 µM [20]: 12%
growth at 0.1 µM [21]: 102%
growth at 0.01 µM [22]: 87%
growth at 100 µM [23]: -1%
GI50 [25]: 0.182 µM
TGI [25]: > 100 µM
CC50 [25]: > 100 µM
growth at 0.1 µM [26]: 97%
growth at 0.01 µM [27]: 96%
growth at 0.1 µM [28]: 92%
growth at 0.1 µM [30]: 70%
growth at 1 µM [31]: 21%
growth at 100 µM [32]: -7%
growth at 1 µM [33]: 31%
growth at 1 µM [35]: 17%
